The target in experiment [1] is T1, Sex hormone-binding globulin (Homo sapiens) (UniProt P04278).
T1 sequence (whole entry): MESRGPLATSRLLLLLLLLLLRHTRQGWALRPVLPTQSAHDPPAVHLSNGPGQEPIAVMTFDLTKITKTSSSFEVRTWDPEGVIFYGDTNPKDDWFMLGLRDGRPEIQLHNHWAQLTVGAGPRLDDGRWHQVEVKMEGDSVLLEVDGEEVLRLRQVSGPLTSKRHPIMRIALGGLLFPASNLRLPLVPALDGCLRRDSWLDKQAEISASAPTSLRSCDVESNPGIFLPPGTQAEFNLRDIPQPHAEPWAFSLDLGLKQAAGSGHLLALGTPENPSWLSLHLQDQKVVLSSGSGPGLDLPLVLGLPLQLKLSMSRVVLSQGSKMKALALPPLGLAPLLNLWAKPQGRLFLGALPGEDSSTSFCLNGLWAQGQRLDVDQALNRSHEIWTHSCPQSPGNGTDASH
As to the kind of experiment: In vitro inhibition of [3H]DHT binding to human sex hormone-binding globulin (SHBG). The arrangement: concentration or dose not given beside the values. Put shortly: (§1)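 Human pregnancy serum diluted 1:200 (about 1 nM SHBG), stripped of endogenous steroid with dextran-coated charcoal, mixed with [3H]DHT at 10 nM. Triplicate test compound added, incubated overnight at room temperature. Dextran-coated charcoal slurry then added for 10 min at 0°C and centrifuged to separate bound from free label. Bound label counted by scintillation and expressed relative to the no-competitor control.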

For experiment [2], the target named is T1, Sex hormone-binding globulin (Homo sapiens). Description: Relative binding affinity towards human sex hormone-binding globulin (SHBG) compared to estradiol. Put shortly: as §1
For experiment [3] the target is unchanged. As to the kind of experiment: Relative binding affinity for human sex hormone-binding globulin (SHBG) compared to testosterone. The gist of the method:
as §1

The target in experiment [4] is T2, Sex hormone-binding globulin (Homo sapiens, UniProt P04278).
T2 sequence (P04278 whole entry): T1 sequence (whole entry)
As to the kind of experiment: Inhibitory concentration against [3H]-DHT binding to human sex hormone-binding globulin (SHBG). Put shortly:
as §1

In experiment [5] the target is T1, Sex hormone-binding globulin (Homo sapiens). As to the kind of experiment: Association […] constant for human sex hormone-binding globulin (SHBG).

The source of these data is ChEMBL document CHEMBL1143630, “Successful in silico discovery of novel nonsteroidal ligands for human sex hormone binding globulin” (J Med Chem, 2005).

As for `COc1cc2c(cc1O)CCN(C[C@@H](O)CNCCO)[C@H]2C`, the Reduction in experiment [1] was found to be 12%. For `O=C(Cc1ccc2cccnc2c1)c1ccc(O)cc1O`, the Reduction in experiment [1] was 0%. Turning to `CC(=O)c1c(O)c(C)c(O)c2c1OC1=CC(=O)[C@H](C(C)=O)C(=O)[C@]12C`, the Reduction in experiment [1] is 4%. For the compound `O=C1C=CC2=C3c4cc(O)c(O)cc4C[C@@]3(O)COC2=C1O`, the Reduction in experiment [1] is 6%.

In experiment [1], `CC[C@H](NC(=O)Cc1c(C)c2ccc(O)cc2oc1=O)C(=O)O` came in with a Reduction of 0%. In turn, `C=C1CC[C@H]2[C@](C)(CO)[C@H](O)CC[C@@]2(C)[C@@H]1/C=C/C1=CCOC1=O` showed a Reduction in experiment [1] of 0%. Still for that read-out and setting: the same measure for `CC(=O)Oc1ccc2c(C)c(C[C@H](C)O)c(=O)oc2c1`: 42%; for `Cc1c(CCC(=O)O)c(=O)oc2c(C)c(O)ccc12`: 46%. On to `CC[C@@H](O)c1ccc(OC[C@H](O)CN2CCCCC2)c(OC)c1`, for which the Reduction in experiment [1] was 5%.

In experiment [1], `C[C@H]1CC[C@@H]2[C@](C)(CO)[C@H](O)CC[C@@]2(C)[C@]12CC[C@@]1(CCOC1)O2` returned a Reduction of 11%. `C[C@H]1CC[C@H]2[C@@](C)(CO)[C@@H](O)CC[C@]2(C)[C@@]12CC[C@](CO)(CC(=O)O)O2`: the Reduction in experiment [1] is 2%. On to `O=C1C=CC2=C3c4ccc(O)cc4OC[C@]3(O)CC2=C1`, for which the Reduction in experiment [1] came out at 27%. On the same count and under the same terms, the same measure for `COC(=O)c1cc(CC(=O)c2ccc(O)cc2O)c(C)o1`: 0%; for `C[C@H]1CC[C@@H]2[C@](C)(CO)[C@H](O)CC[C@@]2(C)[C@@]12C[C@@]1(COC(=O)C1)CO2`: 9%. Consider `Cc1c(CC(=O)N[C@@H](C)C(=O)O)c(=O)oc2cc(O)ccc12`, for which the Reduction in experiment [1] is 0%. As usually defined, the IC50 is the concentration that gives 50% inhibition. With `O=C(Cc1ccc(O)cc1)c1ccc(O)cc1O`, the relative binding affinity (RBA) is 4530 in experiment [2] and 1150 in experiment [3]. In experiment [1], this compound registered a Reduction of 95%. The IC50 in experiment [4] was found to be 13.6 µM. In addition, the Ka in experiment [5] was 1.2e+06 M⁻¹. With `C[C@H]1CC[C@H]2[C@@](C)(CO)[C@H](O)CC[C@]2(C)[C@@]12CC[C@@](C)(CO)O2`, the Reduction in experiment [1] is 6%. Consider `C=C1CC[C@H]2[C@](C)(CO)[C@H](O)CC[C@@]2(C)[C@@H]1C/C=C1/C(=O)OC[C@@H]1O`, for which the Reduction in experiment [1] is 0%. Still for that read-out and setting: the same measure for `CC1(C)CC2(CC(C)(C)c3cc(O)c(O)cc32)c2cc(O)c(O)cc21`: 48%. In the case of `COc1cc([C@H]2OC[C@]3(CO)[C@H](C)[C@H]2C(C)=C[C@@H]3C)ccc1O`, the relative binding affinity (RBA) in experiment [2] came out at 2750; in experiment [3], 696. The same compound registered a Reduction in experiment [1] of 84%. In experiment [4], the IC50 is 22.4 µM. The compound further showed a Ka in experiment [5] of 730000 M⁻¹. `C=C1CC[C@H]2[C@](C)(CO)[C@H](O)CC[C@@]2(C)[C@@H]1C/C=C1/C(=O)OC[C@H]1O` returned a Reduction in experiment [1] of 7%.

For `O=C(/C=C/c1cccnc1)c1ccc(O)cc1`, the Reduction in experiment [1] worked out at 57%.

Regarding `CN1CCc2cc(O)c(O)cc2[C@H]1Cc1ccc(O)c(O)c1`, the Reduction in experiment [1] stood at 14%. On to `CC1=C[C@@H](C)[C@@]2(CO)CO[C@@H](c3ccc(O)cc3)[C@@H]1[C@H]2C`, for which the relative binding affinity (RBA) in experiment [2] is 493; in experiment [3], 125. The same compound came in with a Reduction in experiment [1] of 56%. In addition, the IC50 in experiment [4] was determined as 124 µM. The compound further had a Ka in experiment [5] of 130000 M⁻¹.

For `Cc1cc(O)c(C(=O)/C=C/c2ccc(O)c([N+](=O)[O-])c2)c(=O)o1`, in experiment [1], the Reduction turned out to be 1%.

With `O=C1C=CC2=N[C@@]34CCCC[C@@H]3[C@@H](c3ccc(O)cc3)C=C(c3ccccc3)N4C2=C1`, in experiment [1], the Reduction is 0%. `COc1cc(/C=C/C(=O)c2c(O)cc(C)oc2=O)ccc1O`: the Reduction in experiment [1] was determined as 2%. In turn, `COC(=O)c1ccc(CC(=O)c2ccc(O)cc2O)o1` came in with a Reduction in experiment [1] of 10%.
